Measured values: PMC10240386 (Cell chemical biology, 2023)
Read-outs that look alike come from different tables or passages of the source.

What was measured:
[1] = system: Pf strains Cam3.I^rev and Cam3.I^R539T; test: Extended RSA / parasite regrowth assay; format: cell-based, Plasmodium falciparum; settings: 6 h pulse as in RSA, parasitemia on day 7, ART-sensitive and ART-resistant lines
Procedure, shortened: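 Cultures repeatedly sorbitol-synchronized, then Percoll-sorbitol enriched for late stages, allowed 3 h reinvasion and sorbitol-treated again to give 0–3 h rings. Rings plated at 0.5% parasitemia and exposed to test compound (700 or 800 nM) for 6 h, then washed. Transferred into 3 mL culture for seven days; parasitemia scored by microscopy on day 7.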

[2] = system: Dd2β5^A49S; test: Parasite growth inhibition assay, erythrocytic stage; format: cell-based, Plasmodium falciparum; settings: for EC50: Plasmodium falciparum, 72 h, read-out: EC50 Dd2β5^A49S; for fold more resistant / reduced potency, Dd2β5^A49S versus parental Dd2: EC50 ratio
[3] = target: human i-20S β5i (Homo sapiens, UniProt P20618+P28062); test: Proteasome IC50 determination, human i-20S β5i; format: biochemical
Procedure, shortened: (§1)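 Human i-20S (0.4 nM) assayed in 20 mM HEPES, 0.5 mM EDTA, 0.1 mg/mL BSA, pH 7.5, with 0.02% SDS and 15 µM Ac-ANW-AMC. Pf20S (1 nM) assayed in 50 mM Tris, 5 mM MgCl2, 1 mM DTT, pH 7.4, with 12 nM PA28α, 0.5 µM WLW-VS and 25 µM suc-LLVY-AMC. Test compound given as a 3-fold series, 100–0.0017 µM final. AMC read at 360/460 nm for 1–2 h; velocities fitted to a dose-response equation. Run in duplicate or triplicate.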

[4] = system: i-20S/PA28α; test: Degradation of the modified β-casein by i-20S; format: biochemical, human; settings: β-casein pre-incubated with 100 μM compound, hemin and ascorbate; for degradation of β-casein by i-20S/PA28α, dialyzed set: then dialyzed; for degradation of β-casein by i-20S/PA28α, non-dialyzed control: not dialyzed
[5] = system: DHA-resistant clones DR1, DR2, DR4 derived from Dd2; test: Standard 72-h in vitro assay on DHA-resistant clones; format: cell-based, Plasmodium falciparum; settings: standard 72-h assay
[6] = system: Pf Dd2^WT; test: Parasite growth inhibition assay, erythrocytic stage; format: cell-based, Plasmodium falciparum; settings: for EC50: read-out: EC50 Pf Dd2^WT; for inhibition of Pf growth: strain not stated in text (Figure 5A)
[7] = target: human c-20S β5c (Homo sapiens, UniProt P20618+P28074); test: Proteasome IC50 determination, human c-20S β5c; format: biochemical
Procedure, shortened: as §1, with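 “c-20S (0.2” for “i-20S (0.4”, “25” for “15”, “suc-LLVY-AMC.” for “Ac-ANW-AMC.”, “h; linear” for “h;”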

[8] = system: Dd2β6^A117D; test: Parasite growth inhibition assay, erythrocytic stage; format: cell-based, Plasmodium falciparum; settings: for EC50: Plasmodium falciparum, 72 h, read-out: EC50 Dd2β6^A117D; for fold more resistant / reduced potency, Dd2β6^A117D versus parental Dd2: EC50 ratio
[9] = system: HepG2 cells; test: HepG2 cell viability assay; format: cell-based; settings: read-out: HepG2
[10] = target: Pf20S β5 (Plasmodium falciparum, UniProt A0A5K1K7U1+Q8IJT1); test: biochemical; format: biochemical; settings: for activity against Pf20S: Pf20S β5
[11] = system: Pf Dd2 proteins and peptides; format: cell-based, Plasmodium falciparum; settings: 700 nM for 6 h, Cy3-alkyne click, in-gel fluorescence
[12] = system: P. berghei G2025^R551T (K13^R551T); test: Modified Peters' 4-day suppressive test for recrudescence, ART-resistant strain; format: in vivo, Swiss Webster mice; settings: ART 50 mg/kg, ATZ4 100 mg/kg i.p. day 0 to day 2
[13] = system: Dd2β6^A117DK13^R539T; test: Parasite growth inhibition, dual resistant strain; format: cell-based, Plasmodium falciparum; settings: EC50 fold change, three experiments (Figure 6B)
[14] = system: Pf20Sβ6^A117D; test: Blocking of MV151 labeling in parasite lysate; format: binding, Plasmodium falciparum; settings: 1 h preincubation of Dd2β6^A117D lysate
Procedure, shortened: (§2)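 Dd2 wild-type or mutant parasite pellets lysed on ice for 1 h in 50 mM Tris-HCl, 5 mM MgCl2, 1 mM DTT, pH 7.4, then centrifuged; protein quantified by BCA. 5–10 µg of lysate protein preincubated with test compound for 1 h at 37°C. MV151 added at 2 µM final for a further 1 h at 37°C, protected from light. Run on 12% Bis-Tris SDS-PAGE and scanned at Cy3/TAMRA (λex 532, λem 560 nm).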

[15] = system: Pf20S β5 in lysate of Dd2^WT; test: Blocking of MV151 labeling in parasite lysate; format: binding, Plasmodium falciparum; settings: 1 h preincubation of Dd2^WT lysate
Procedure, shortened: as §2

[16] = system: Pf20Sβ5^A49S; test: Blocking of MV151 labeling in parasite lysate; format: binding, Plasmodium falciparum; settings: 1 h preincubation of Dd2β5^A49S lysate
Procedure, shortened: as §2

[17] = system: P. berghei ANKA lux; test: In vivo efficacy in mice infected with P. berghei ANKA lux; set-up: species or system Swiss Webster mice; settings: 20 mg/kg i.p. once daily day 3 to day 6, luminescence on day 7; positive control
[18] = Plasmodium falciparum, DD2, Erythrocyte, 72 h

Compound	parasite regrowth after pulse [1]	EC50 [2] [nM]	IC50 [3] [nM]	susceptibility of DHA-resistant clones compared with WT Dd2 [5]	EC50 [6, 18] [nM]	IC50 [7] [nM]	EC50 [8] [nM]	IC50 [10] [nM]	labeling of parasite proteins and peptides [11]	activity against Pf20S [10]	other results
C[C@H]1[C@@H](CC(N)=O)O[C@@H]2O[C@@]3(C)CC[C@H]4[C@H](C)CC[C@@H]1[C@@]24OO3 [ART1, 2-((3R,5aS,6R,8aS,9R,10R,12R,12aR)-3,6,9-trimethyldecahydro-12H-3,12-epoxy[1,2]dioxepino[4,3-i]isochromen-10-yl)acetamide]	re-established normal growth	30.2 ± 2.6	> 100000	modestly resistant	43.7 ± 12.7	> 100000	27.9 ± 11	9200	–	–	activity against human proteasomes ([3]; hu i-20S): inactive; degradation of β-casein by i-20S/PA28α, dialyzed set [4]: unimpeded degradation of β-casein; activity against human proteasomes ([7]; hu c-20S): inactive; EC50 ([9]; Homo sapiens, HepG2, 72 h): > 100000 nM
C[C@@H]1CC[C@H]2[C@@H](C)C(=O)O[C@@H]3O[C@@]4(C)CC[C@@H]1[C@]32OO4 [ART, artemisinin, reference compound]	–	–	–	–	–	–	–	–	minimal labeling of proteins and peptides	–	mice with positive blood smear on day 6 [12]: 20%; mice with positive blood smear on day 8 [12]: 40%; mice with positive blood smear on day 10 [12]: 100%
C[C@H]1[C@@H](CC(=O)NCC(=O)N[C@@H](CC(=O)NC(C)(C)C)C(=O)NCCNC(=O)c2cc(-c3ccccc3F)ccc2F)O[C@@H]2O[C@@]3(C)CC[C@H]4[C@H](C)CC[C@@H]1[C@@]24OO3 [ATZ2, (S)-N4-(tert-butyl)-N1-(2-(2′,4-difluoro-[1,1′-biphenyl]-3-carboxamido)ethyl)-2-(2-(2-((3R,5aS,6R,8aS,9R,10R,12R,12aR)-3,6,9-trimethyldecahydro-12H-3,12-epoxy[1,2]dioxepino[4,3-i]isochromen-10-yl)acetamido)acetamido)succinamide]	–	10.9 ± 2.6	73 ± 19	–	3 ± 0.6	210 ± 40	4.4 ± 1.1	2.9 ± 0.6	–	potency comparable with that of PI01	fold improvement over PI01 against Dd2β5^A49S [2]: > 100 fold; fold more resistant / reduced potency, Dd2β5^A49S versus parental Dd2 [2]: ≤ 3.6 fold; degradation of β-casein by i-20S/PA28α, non-dialyzed control [4]: inhibited the degradation of β-casein; times more potent than ART1 against Dd2 ([6]; EC50 ratio): 10 times; fold improvement over PI01 against Dd2β6^A117D [8]: ≥ 5 fold; fold more resistant / reduced potency, Dd2β6^A117D versus parental Dd2 [8]: ≤ 2.9 fold
C[C@H]1[C@@H](CC(=O)N[C@@H](CCCN=[N+]=[N-])C(=O)N[C@@H](CC(=O)NC(C)(C)C)C(=O)NCCNC(=O)c2cc(-c3ccccc3F)ccc2F)O[C@@H]2O[C@@]3(C)CC[C@H]4[C@H](C)CC[C@@H]1[C@@]24OO3 [ATZ-P1, (S)-2-((S)-5-azido-2-(2-((3R,5aS,6R,8aS,9R,10R,12R,12aR)-3,6,9-trimethyldecahydro-12H-3,12-epoxy[1,2]dioxepino[4,3-i]isochromen-10-yl)acetamido)pentanamido)-N^4-(tert-butyl)-N^1-(2-(2′,4-difluoro-[1,1′-biphenyl]-3-carboxamido)ethyl)succinimide]	–	–	–	–	–	–	–	–	substantial labeling of proteins and peptides	highly potent inhibitors	inhibition of Pf growth [6]: highly potent inhibitors
C[C@H]1[C@@H](O)O[C@@H]2O[C@@]3(C)CC[C@H]4[C@H](C)CC[C@@H]1[C@@]24OO3 [DHA, dihydroartemisinin, reference compound]	re-established normal growth	–	–	highly resistant	–	–	–	–	–	–	–
C[C@H]1[C@@H](CC(=O)NCCCC(=O)N[C@@H](CC(=O)NC(C)(C)C)C(=O)NCCNC(=O)c2cc(-c3ccccc3F)ccc2F)O[C@@H]2O[C@@]3(C)CC[C@H]4[C@H](C)CC[C@@H]1[C@@]24O3 [Deoxy-ATZ4, (S)-N4-(tert-butyl)-N1-(2-(2′,4-difluoro-[1,1′-biphenyl]-3-carboxamido)ethyl)-2-(4-(2-((2R,3R,3aS,3a1R,6R,6aS,9S,10aR)-3,6,9-trimethyldecahydro-10aH-3a1,9-epoxyoxepino [4,3,2-ij]isochromen-2-yl)acetamido)butanamido)succinamide]	–	–	–	equally susceptible	–	–	–	–	–	potency comparable with that of PI01	EC50 ([6]; 72 h growth inhibition in red blood cells, mean ± SD): 21.6 ± 1.4 nM; fold less potent against Dd2β6^A117D compared with Dd2 and Dd2K13^R539T ([8]; EC50 fold change, three experiments (Figure 6B)): 5.6 fold; fold less potent against Dd2β6^A117DK13^R539T compared with Dd2 and Dd2K13^R539T [13]: 11.0 fold; EC50 ([9]; 72 h cell viability, mean ± SD): 10800 nM
CC(C)(C)NC(=O)C[C@H](NC(=O)CCCNC(=O)OC(C)(C)C)C(=O)NCCNC(=O)c1cc(-c2ccccc2F)ccc1F [PI01, tert-butyl (S)-(4-((4-(tert-butylamino)-1-((2-(2′,4-difluoro-[1,1′-biphenyl]-3-carboxamido)ethyl)amino)-1,4-dioxobutan-2-yl)amino)-4-oxobutyl)carbamate]	re-established normal growth	> 2770	200 ± 46	–	7.4 ± 0.2	2000	121 ± 20	6 ± 0.8	–	–	fold more resistant / reduced potency, Dd2β5^A49S versus parental Dd2 [2]: > 370 fold; fold less active on hu i-20S than on Pf20S ([3]; ratio of IC50 values): ~ 30 fold; degradation of β-casein by i-20S/PA28α, non-dialyzed control [4]: inhibited the degradation of β-casein; degradation of β-casein by i-20S/PA28α, dialyzed set [4]: unimpeded degradation of β-casein; blocking of MV151 labeling of β5 [14]: prevented PI01 and ATZ4 from inhibiting; fold less active on hu c-20S than on Pf20S ([7]; ratio of IC50 values): ~300 fold; blocking of MV151 labeling of β5 [15]: dose dependently blocked labeling of β5; fold more resistant / reduced potency, Dd2β6^A117D versus parental Dd2 [8]: 16 fold; blocking of MV151 labeling of β5 [16]: prevented PI01 and ATZ4 from inhibiting; EC50 ([9]; Homo sapiens, HepG2, 72 h): > 100000 nM
CCN(CC)CCCC(C)Nc1ccnc2cc(Cl)ccc12 (stereo not shown) [chloroquine, reference compound]	–	–	–	–	–	–	–	–	–	–	parasite load [17]: below the limit of detection
C[C@H]1[C@@H](CC(=O)N[C@@H](CCCN=[N+]=[N-])C(=O)N[C@@H](CC(=O)NC(C)(C)C)C(=O)NCCNC(=O)c2cc(-c3ccccc3F)ccc2F)O[C@@H]2O[C@@]3(C)CC[C@H]4[C@H](C)CC[C@@H]1[C@@]24O3 [deoxy-ATZ-P1, (S)-2-((S)-5-azido-2-(2-((2R,3R,3aS,3a^1R,6R,6aS,9S,10aR)-3,6,9-trimethyldecahydro-10aH-3a^1,9-epoxyoxepino[4,3,2-ij]isochromen-2-yl)acetamido)pentanamido)-N^4-(tert-butyl)-N^1-(2-(2′,4-difluoro-[1,1′-biphenyl]-3-carboxamido)ethyl)succinamide]	–	–	–	–	–	–	–	–	minimal labeling of proteins and peptides	highly potent inhibitors	inhibition of Pf growth [6]: highly potent inhibitors
